A1 inh: inhibitors of the anti-apoptotic protein A1, read as caspase activation; caspase activation, % (test concentration not listed); AID 2462; actives 0.066% (n = 330,000); MEF A1-2A-BIM cells, Caspase-Glo 3/7 luminescence, 3 h; percent of clofoctol response, vehicle zero;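 active = over half of replicate activation scores above 10%, or exactly half above 10 with the replicate mean above 10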
sPLA2-III inh: Inhibits HGIII-sPLA2 liposome hydrolysis, primary screen | QFRET BODIPY PC-A2 liposome hydrolysis, fluorescence | inhibition, % at 12.2 µM | actives 0.56% (n = 370,000);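 active = inhibition above mean plus 3 SD of compounds lying within the high and low control bounds, cut at about 19% in these data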;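 also: 0% = median of test compound wells and 100% = no enzyme DMSO wells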
Exocytosis inh: blocks lytic granule exocytosis. TALL-104 LAMP-1 surface exposure, flow cytometry; cells stimulated with thapsigargin and PMA. inhibition, % at 10 µM. actives 0.66% (n = 360,000). AID 651702;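 active = inhibition above about 55%, limit read from the data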
NTR1 ag: agonists of human neurotensin receptor NTR1. P30989. NTR1-U2OS beta-arrestin-GFP spot imaging, agonist mode. activation, % at 20 µM. actives 0.17% (n = 330,000);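 active = activation at or above 40% of the spot to cytoplasm intensity ratio, with at least 20 cells analyzed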;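 also: 0% = DMSO without peptide and 100% = 100 nM NTR1 peptide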
Target sequence (P30989 whole entry, looked up): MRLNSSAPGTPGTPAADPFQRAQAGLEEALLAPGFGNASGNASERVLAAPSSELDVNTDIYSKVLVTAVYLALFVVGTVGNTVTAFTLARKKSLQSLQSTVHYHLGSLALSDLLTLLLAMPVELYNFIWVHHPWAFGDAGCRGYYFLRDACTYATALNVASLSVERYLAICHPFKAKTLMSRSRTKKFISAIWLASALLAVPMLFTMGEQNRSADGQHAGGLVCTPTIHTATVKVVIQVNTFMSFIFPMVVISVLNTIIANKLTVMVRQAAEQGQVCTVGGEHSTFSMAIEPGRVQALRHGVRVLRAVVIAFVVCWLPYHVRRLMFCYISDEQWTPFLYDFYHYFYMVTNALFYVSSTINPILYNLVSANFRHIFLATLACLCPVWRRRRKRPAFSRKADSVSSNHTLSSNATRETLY
MC4R barr agon: agonists of human melanocortin 4 receptor (MC4R) beta-arrestin. U2OS MC4R beta-arrestin complementation, luminescence; percent of melanotan II response, DMSO zero. actives 0.98% (n = 360,000). activation, % at 8.9 µM. P32245;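 active = activation above a per-plate cutoff, the mean activation of sample wells on that plate plus 3 SD, cut at about 8% in these data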
MC4R antag cAMP: blocks human MC4R cAMP signaling. P32245. MC4R-expressing cells, MTII-stimulated cAMP, LANCE TR-FRET. inhibition, % at 6.5 µM. actives 0.48% (n = 360,000). AID 540295;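 active = inhibition above its plate's cutoff, the mean of tested wells on that plate plus 3 SD, cut at about 29% in these data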;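 also: 0% = Melanotan II alone and 100% = Melanotan II plus saturating MCL0020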
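Assay system: U2OS cells stably expressing human melanocortin 4 receptor (MC4R) / Dosing: 6.5 µM / Timing: compound 30 min, challenge 1 h, detection 1 h / Measured by: Eu-cAMP/anti-cAMP TR-FRET, emission 671 nm / Replicates: singlicate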
* marks the source's active call; other numbers are inactive results; / = no result given. This is a sample that favours compounds with a hit; in the whole collection about 2.5% have one here.

SMILES	A1 inh	sPLA2-III inh	Exocytosis inh	NTR1 ag	MC4R barr agon	MC4R antag cAMP
Cc1ccccc1OCC(=O)Nc1ccc2c(c1)Cc1ccccc1-2	1.2	/	-2.4	5.9	28.3*	6.9
COc1cccc(/C=N/NC(=O)c2ccc(-c3ccccc3)cc2)c1O	0.2	12.3	59.0*	7.2	2.7	3.2
COC(=O)[C@@H](NCc1cccc(CN[C@H](C(=O)OC)c2ccccc2)c1)c1ccccc1	0.0	-3.9	65.5*	-0.8	-1.3	8.1
CCCCN(Cc1ccco1)C(=O)c1cc2c(=O)[nH]c3ccc(C)cc3c2s1	-0.3	-8.8	5.9	29.0	36.3*	7.9
CC(C)(C)C1=CC(=O)C(=O)C(C(C)(C)C)=C1	30.9*	/	9.4	-2.1	24.6*	10.1
O=C(O)c1nnn(-c2cc(C(F)(F)F)cc(C(F)(F)F)c2)c1-c1ccccc1	0.4	1.6	-1.2	-0.4	-2.5	-2.8
CCN(CC)CCOC(=O)c1ccc(N/C=C(/C#N)c2nc(-c3ccc(OC)c(OC)c3)cs2)cc1	-0.5	-12.2	63.9*	5.7	-0.3	-10.4
Cc1cc(NC(=O)c2ccc(COc3ccc(Cl)c(C)c3)o2)no1	0.9	-2.0	5.6	0.4	9.4*	-0.7
CCOc1cc2c(c3c1C(c1ccccc1)N(S(=O)(=O)c1ccc(C)cc1)C3)C(=O)C=CC2=O (stereo not given)	/	2.6	73.7*	/	/	/
CC(NC(=O)/C(C#N)=C/c1ccc([N+](=O)[O-])o1)c1ccccc1 (stereo not given)	-0.3	-10.2	66.9*	-1.0	-1.6	5.8
O=C(Nc1cc(C(F)(F)F)ccc1N1CCOCC1)c1ccccc1	0.2	-2.8	-0.2	1.9	2.1	6.3
Cc1ccc(/C=N/NC(=O)c2c(C)nc3ccc(Cl)cn23)cc1	/	2.6	/	/	/	/
Cc1cc(NC(=O)CSc2nc(C(C)C)nc3sc4c(c23)CCCC4)no1	-0.1	4.4	-3.7	0.5	8.5*	13.6
Cc1ccc2c(c1)C(N1CCCC1=O)CC(c1ccco1)N2 (stereo not given)	-14.3	-1.8	87.3*	-0.1	0.2	-3.0
N#Cc1ccc(COn2nnc3ccccc32)cc1	1.2	-1.3	-1.1	-1.9	-3.3	7.7
C[C@H](O)[C@@H]1CN2CCc3c([nH]c4ccccc34)[C@@H]2C[C@@H]1N(C)C(=O)Nc1cccc2ccccc12	/	2.2	74.4*	/	/	/
COc1ccc(N2CCN(S(=O)(=O)c3ccc(Cl)c(C(F)(F)F)c3)CC2)cc1	0.4	-0.3	-0.5	-0.3	8.5*	5.9
CN(c1ccc(OCC(=O)OCC(=O)Nc2ccc(OC(F)F)cc2)cc1)S(=O)(=O)c1cccs1	1.0	-7.2	-1.3	4.8	-2.1	9.1
O=C(COC(=O)[C@H](Cc1ccccc1)NC(=O)c1cccs1)NC1CC1	-0.2	-2.9	9.4	1.3	-0.6	20.9
c1ccc(CCNCCCOc2cccc3ccccc23)cc1	-0.1	4.5	51.7	2.4	6.2	-4.8
S=C1NCCNC(=S)NCCOCCN1	0.6	4.8	0.5	-0.1	-0.7	5.4
CC(=O)N/C(=N/c1nc(C)cc(C)n1)Nc1ccc(C)cc1C	-0.3	-1.4	66.4*	2.2	-1.3	7.2
CN(C)c1ccc(C(C(=O)NCC2CCCO2)N(Cc2ccco2)C(=O)c2snc(C(N)=O)c2N)cc1 (stereo not given)	-0.5	2.4	-7.1	4.0	-0.8	2.7
CCN(CC)C(=O)c1ccc2c(c1)NC(=O)C(C)(C)O2	/	8.0	/	/	/	/
CCOC(=O)C(NC(=O)NCc1ccc(F)cc1)(OCC)C(F)(F)F (stereo not given)	1.0	12.4	1.7	3.3	-0.3	2.1
SMILES	A1 inh	sPLA2-III inh	Exocytosis inh	NTR1 ag	MC4R barr agon	MC4R antag cAMP
CC(C)(C)C(=O)NC1CCCCN(Cc2cccc(Cl)c2)C1=O (stereo not given)	/	3.5	/	/	/	/
Cc1ccc(NC(=O)[C@H](NC(=O)[C@@H]2Cc3ccccc3CN2)c2ccccc2)cc1	0.4	-12.3	2.3	1.0	0.1	12.2
Cc1cc2nc(-c3ccc[nH]c3=O)n(Cc3ccc(F)cc3)c2cc1C	-0.2	-7.0	5.6	-0.5	0.3	9.7
CCOC(=O)c1c2ccc(OCC(=O)N/N=C/c3ccc(C)cc3)cc2n2ccccc12	34.8*	-2.4	-4.5	19.0	0.8	-1.8
COC(=O)c1ccccc1N/C=C1\CCc2c(c(C)nn2-c2ccccn2)C1=O	-0.6	-4.0	64.7*	7.5	-0.9	-10.1
O=C(Nc1ccc(Cl)cc1Cl)c1cccc(N2C(=O)C=CC2=O)c1	13.9*	22.7*	49.1	4.3	-0.5	57.2*
CCOC(=O)C1=CCN(S(=O)(=O)c2ccc(C)cc2)C1c1ccccc1 (stereo not given)	/	-7.3	-1.1	/	/	/
